# Assay results from ChEMBL document CHEMBL4665831, “Ultrapotent Inhibitor of Clostridioides difficile Growth, Which Suppresses Recurrence In Vivo” (J Med Chem, 2020).
# Assays:
# Clostridioides difficile [1] = test: Antimicrobial activity against Clostridioides difficile ATCC BAA 1801 assessed as reduction in microbial growth after 48 hrs by broth microdilution method; format: functional
# How it was run: (§1)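 Broth microdilution: a 0.5 McFarland suspension was diluted in brain heart infusion supplemented (BHIS) broth to ~5 × 10^5 CFU/mL. Agents were serially diluted and plates incubated anaerobically at 37°C for 48 h.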
# Lactobacillus crispatus [2] = test: Antibacterial activity against Lactobacillus crispatus HM-371 assessed as reduction in microbial growth after 48 hrs by broth microdilution method
# How it was run: (§2)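 Gut commensal MICs by broth microdilution: a 0.5 McFarland suspension was diluted to ~5 × 10^5 CFU/mL in BHIS broth (Bacteroides) or MRS broth (Lactobacillus). Agents were serially diluted and incubated 48 h at 37°C. MIC was read by visual inspection of growth.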
# Clostridioides difficile [3] = test: Antimicrobial activity against Clostridioides difficile NR-13435 isolate 9 assessed as reduction in microbial growth after 48 hrs by broth microdilution method; format: functional; how it was run: as §1
# Bacteroides fragilis [4] = test: Antibacterial activity against Bacteroides fragilis HM-709 assessed as reduction in microbial growth after 48 hrs by broth microdilution method; format: organism-based; how it was run: as §2
# Clostridioides difficile [5] = test: Antimicrobial activity against Clostridioides difficile NR-32904 P30 assessed as reduction in microbial growth after 48 hrs by broth microdilution method; format: functional; how it was run: as §1
# Lactobacillus crispatus [6] = test: Antibacterial activity against Lactobacillus crispatus HM-103 assessed as reduction in microbial growth after 48 hrs by broth microdilution method; how it was run: as §2
# Clostridioides difficile [7] = test: Antimicrobial activity against Clostridioides difficile NR-13432 isolate 6 assessed as reduction in microbial growth after 48 hrs by broth microdilution method; format: functional; how it was run: as §1
# Phocaeicola dorei = test: Antibacterial activity against Bacteroides dorei HM-719 assessed as reduction in microbial growth after 48 hrs by broth microdilution method; format: organism-based; how it was run: as §2
# Bacteroides fragilis [8] = test: Antibacterial activity against Bacteroides fragilis HM-711 assessed as reduction in microbial growth after 48 hrs by broth microdilution method; format: organism-based; how it was run: as §2
# Lactobacillus gasseri = test: Antibacterial activity against Lactobacillus gasseri HM-400 assessed as reduction in microbial growth after 48 hrs by broth microdilution method; how it was run: as §2
# Clostridioides difficile [9] = test: Antimicrobial activity against Clostridioides difficile NR-32891 P13 assessed as reduction in microbial growth after 48 hrs by broth microdilution method; format: functional; how it was run: as §1
# Clostridioides difficile [10] = test: Antimicrobial activity against Clostridioides difficile NR-32883 P2 assessed as reduction in microbial growth after 48 hrs by broth microdilution method; format: functional; how it was run: as §1
# Clostridioides difficile [11] = test: Antimicrobial activity against Clostridioides difficile ATCC 43255 assessed as reduction in microbial growth after 48 hrs by broth microdilution method; format: functional; how it was run: as §1
# Clostridioides difficile [12] = test: Antimicrobial activity against Clostridioides difficile NR-32895 P19 assessed as reduction in microbial growth after 48 hrs by broth microdilution method; format: functional; how it was run: as §1
# [13] = target: Cyclin-dependent kinase 2 (Homo sapiens, UniProt P24941); test: Inhibition of human CDK2 expressed in sf9 insect cells
# Enterococcus faecalis = test: Antimicrobial activity against vancomycin-resistant Enterococcus […] ATCC 51299 assessed as reduction in microbial growth after 48 hrs by CLSI based broth microdilution method; format: functional
# How it was run: (§3)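 CLSI broth microdilution: strains were grown aerobically overnight on tryptone soy agar at 37°C. A 0.5 McFarland suspension was diluted to ~5 × 10^5 CFU/mL in cation-adjusted Mueller-Hinton broth (E. coli) or tryptone soy broth (enterococci), and agents were serially diluted.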
# Escherichia coli = test: Antimicrobial activity against Escherichia coli JW55031 harboring TolC mutant assessed as reduction in microbial growth after 48 hrs by CLSI based broth microdilution method; format: functional; how it was run: as §3
# Enterococcus faecium = test: Antimicrobial activity against vancomycin-resistant Enterococcus faecium ATCC 700221 assessed as reduction in microbial growth after 48 hrs by CLSI based broth microdilution method; format: functional; how it was run: as §3
# Clostridioides difficile [14] = test: Antibacterial activity against Clostridioides difficile ATCC 43255 infected in CDI mouse model assessed as survival rate at 10 mg/kg, po for 5 days relative to control; format: functional; conditions: ATCC 43255, po, 120 h, time 5 day
# Clostridioides difficile [15] = test: Antibacterial activity against Clostridioides difficile ATCC 43255 infected in CDI mouse model assessed as bacterial recurrence at 10 mg/kg, po for 5 days and measured on day 21 relative to control; format: functional; conditions: time 21 day
# Clostridioides difficile [16] = test: Antimicrobial activity against Clostridioides difficile ATCC 43255 assessed as drug resistance by measuring frequency of mutation at 20 times of MIC after 48 hrs; format: functional
# Clostridioides difficile [17] = test: Antimicrobial activity against Clostridioides difficile ATCC 43255 assessed as drug resistance by measuring frequency of mutation at 15 times of MIC after 48 hrs; format: functional
compound,measurement,setting,value
O=C(Nc1nnc(-c2cccc(C(F)(F)F)c2)o1)c1ccc(SC(F)(F)F)cc1,MIC,Clostridioides difficile [1],0.04 µM
CCc1c(Cl)c(O)c(Cl)c(O)c1C(=O)O[C@H]1[C@H](O)[C@H](OC)[C@H](OC/C2=C\C=C\C[C@H](O)/C(C)=C/[C@H](CC)[C@@H](O[C@@H]3OC(C)(C)[C@@H](OC(=O)C(C)C)[C@H](O)[C@@H]3O)/C(C)=C/C(C)=C/C[C@@H]([C@@H](C)O)OC2=O)O[C@@H]1C [FIDAXOMICIN],MIC,Lactobacillus crispatus [2],> 60.5 µM
same,MIC,Clostridioides difficile [3],0.06 µM
same,MIC,Bacteroides fragilis [4],> 60.5 µM
same,MIC,Clostridioides difficile [5],0.01 µM
same,MIC,Lactobacillus crispatus [6],> 60.5 µM
same,MIC,Clostridioides difficile [1],0.06 µM
same,MIC,Clostridioides difficile [7],0.06 µM
same,MIC,Phocaeicola dorei,> 60.5 µM
same,MIC,Bacteroides fragilis [8],> 60.5 µM
same,MIC,Lactobacillus gasseri,> 60.5 µM
same,MIC,Clostridioides difficile [9],0.01 µM
same,MIC,Clostridioides difficile [10],0.03 µM
same,MIC,Clostridioides difficile [11],0.01 µM
same,MIC,Clostridioides difficile [12],0.03 µM
O=C(Nc1nnc(-c2cccs2)o1)c1ccc(SC(F)(F)F)cc1,MIC,Clostridioides difficile [1],1.4 µM
CC(C)c1ccc(-c2nnc(NC(=O)c3ccc(SC(F)(F)F)cc3)o2)cc1,MIC,Clostridioides difficile [1],314 µM
O=C(Nc1nnc(-c2ccc(Cl)cc2Cl)o1)c1ccc(SC(F)(F)F)cc1,MIC,Clostridioides difficile [1],0.07 µM
CN1CC[C@H](c2c(O)cc(O)c3c(=O)cc(-c4ccccc4)oc23)[C@H](O)C1,IC50,[13],2.4 µM
O=C(Nc1nnc(-c2ccccn2)o1)c1ccc(SC(F)(F)F)cc1,MIC,Clostridioides difficile [1],21.8 µM
O=C(Nc1nnc(-c2ccccc2)o1)c1ccc(SC(F)(F)F)cc1,MIC,Clostridioides difficile [1],5.5 µM
Cc1ccc(-c2nnc(NC(=O)c3ccc(SC(F)(F)F)cc3)o2)cc1,MIC,Clostridioides difficile [1],10.5 µM
O=C(Nc1nnc(-c2ccc(F)cc2)o1)c1ccc(SC(F)(F)F)cc1,MIC,Clostridioides difficile [1],10.4 µM
O=C(Nc1nnc(-c2cccc(Cl)c2)o1)c1ccc(SC(F)(F)F)cc1,MIC,Clostridioides difficile [1],0.08 µM
CC(=O)NC[C@H]1CN(c2ccc(N3CCOCC3)c(F)c2)C(=O)O1 [LINEZOLID],MIC,Enterococcus faecalis,3 µM
same,MIC,Escherichia coli,47.4 µM
same,MIC,Enterococcus faecium,3 µM
O=C(Nc1nnc(-c2ccc(C(F)(F)F)cc2)o1)c1ccc(SC(F)(F)F)cc1,MIC,Clostridioides difficile [1],0.29 µM
Cc1ncc([N+](=O)[O-])n1CCO [METRONIDAZOLE],MIC,Lactobacillus crispatus [2],> 373.9 µM
same,MIC,Enterococcus faecalis,> 374 µM
same,MIC,Clostridioides difficile [3],0.7 µM
same,MIC,Enterococcus faecium,> 374 µM
same,MIC,Bacteroides fragilis [4],11.68 µM
same,MIC,Clostridioides difficile [5],1.46 µM
same,MIC,Lactobacillus crispatus [6],> 373.9 µM
same,MIC,Clostridioides difficile [1],1.46 µM
same,MIC,Clostridioides difficile [7],1.46 µM
same,MIC,Phocaeicola dorei,5.84 µM
same,MIC,Bacteroides fragilis [8],5.84 µM
same,MIC,Lactobacillus gasseri,> 373.9 µM
same,MIC,Clostridioides difficile [9],0.7 µM
same,MIC,Clostridioides difficile [10],0.7 µM
same,MIC,Clostridioides difficile [11],1.46 µM
same,MIC,Clostridioides difficile [12],1.46 µM
O=C(Nc1nnc(-c2ccc(Cl)cc2)o1)c1ccc(SC(F)(F)F)cc1,MIC,Clostridioides difficile [1],5 µM
COc1cccc(-c2nnc(NC(=O)c3ccc(SC(F)(F)F)cc3)o2)c1,MIC,Clostridioides difficile [1],10.1 µM
GENTAMICIN,MIC,Escherichia coli,0.52 µM
O=C(Nc1nnc(-c2ccccc2F)o1)c1ccc(SC(F)(F)F)cc1,MIC,Clostridioides difficile [1],10.4 µM
O=C(Nc1nnc(-c2ccccc2Cl)o1)c1ccc(SC(F)(F)F)cc1,MIC,Clostridioides difficile [1],10 µM
COc1ccc(-c2nnc(NC(=O)c3ccc(SC(F)(F)F)cc3)o2)cc1,MIC,Clostridioides difficile [1],10.1 µM
O=C(Nc1nnc(-c2cccc(F)c2)o1)c1ccc(SC(F)(F)F)cc1,MIC,Clostridioides difficile [1],0.08 µM
CN[C@H](CC(C)C)C(=O)N[C@H]1C(=O)N[C@@H](CC(N)=O)C(=O)N[C@H]2C(=O)N[C@H]3C(=O)N[C@H](C(=O)N[C@H](C(=O)O)c4cc(O)cc(O)c4-c4cc3ccc4O)[C@H](O)c3ccc(c(Cl)c3)Oc3cc2cc(c3O[C@@H]2O[C@H](CO)[C@@H](O)[C@H](O)[C@H]2O[C@H]2C[C@](C)(N)[C@H](O)[C@H](C)O2)Oc2ccc(cc2Cl)[C@H]1O [VANCOMYCIN],MIC,Lactobacillus crispatus [2],1.4 µM
same,MIC,Enterococcus faecalis,> 44.2 µM
same,survival at 10 mg/kg,Clostridioides difficile [14],100%
same,Activity,Clostridioides difficile [15],83.3%
same,MIC,Clostridioides difficile [3],0.7 µM
same,MIC,Escherichia coli,> 44.2 µM
same,MIC,Bacteroides fragilis [4],22.1 µM
same,MIC,Clostridioides difficile [5],0.7 µM
same,MIC,Lactobacillus crispatus [6],1.4 µM
same,MIC,Clostridioides difficile [1],0.7 µM
same,MIC,Clostridioides difficile [7],0.2 µM
same,MIC,Phocaeicola dorei,44.2 µM
same,MIC,Bacteroides fragilis [8],44.2 µM
same,Activity,Clostridioides difficile [16],<1.1 10^-9No_unit
same,MIC,Lactobacillus gasseri,<= 0.7 uM
same,MIC,Clostridioides difficile [9],0.4 µM
same,MIC,Clostridioides difficile [10],0.4 µM
same,MIC,Clostridioides difficile [11],0.7 µM
same,MIC,Clostridioides difficile [12],0.7 µM
same,Activity,Clostridioides difficile [17],<1.1 10^-9No_unit
COc1ccc(Cl)cc1-c1nnc(NC(=O)c2ccc(SC(F)(F)F)cc2)o1,MIC,Clostridioides difficile [1],4.7 µM
